Assay results reported in ChEMBL document CHEMBL1833887, “Synthesis and evaluation of 7-substituted 4-aminoquinoline analogues for antimalarial activity” (J Med Chem, 2011).
≈ marks a conversion by molar mass, not a printed value.

How the values were obtained:
HepG2 = test: Cytotoxicity against human HepG2 cells assessed as intracellular ATP level after 72 hrs by Celltiter-Glo luminescent assay; type: cell-based; details: HepG2, 72 h
[1] = Ratio of EC50 for human HepG2 cells to EC50 for Plasmodium falciparum K1 infected in human erythrocytes
Plasmodium falciparum [2] = test: Antimalarial activity against chloroquine-sensitive Plasmodium falciparum 3D7 infected in human erythrocytes assessed as reduction in parasitemia after 72 hrs by spectrophotometry; type: functional, organism-based; details: 3D7, 72 h
Plasmodium falciparum [3] = test: Ratio of EC50 for chloroquine-resistant Plasmodium falciparum K1 infected in human erythrocytes to EC50 for chloroquine-sensitive Plasmodium falciparum 3D7 infected in human erythrocytes; type: functional
Plasmodium falciparum [4] = test: Antimalarial activity against chloroquine-resistant Plasmodium falciparum K1 infected in human erythrocytes assessed as reduction in parasitemia after 72 hrs by spectrophotometry; type: functional, organism-based; details: K1, 72 h
[5] = Ratio of EC50 for human HepG2 cells to EC50 for Plasmodium falciparum 3D7 infected in human erythrocytes
[6] = Permeability of the compound at pH 7.4 after 30 mins by PAMPA; type: ADME; details: read-out: permeability
Summary of the method: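 PAMPA at pH 7.4. A 10 mM DMSO stock is diluted into system solution buffer; its UV spectrum serves as reference. Membrane painted with GIT lipid, acceptor chamber holds acceptor solution buffer. Sandwich stirred for 30 min, aqueous boundary layer set to 40. Donor and acceptor UV spectra read at 250–500 nm. Permeability coefficient from the AUCs of reference, donor and acceptor. Single experiment in triplicate.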

[7] = Solubility of the compound at pH 7.4 after 18 hrs by UV spectroscopic analysis; type: physicochemical; details: buffer
Summary of the method: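 Kinetic solubility. A 10 mM stock is diluted 1:100 into PBS pH 7.4 and incubated 18 h at room temperature, then filtered; the filtrate is mixed 1:1 with 1-propanol. UV spectrum (250–500 nm) compared by AUC with a 1-propanol/PBS reference. Single experiment in triplicate.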

[8] = Dissociation constant, pKa of the compound; type: physicochemical

Structure (SMILES) | EC50 (HepG2) [µM] | Ratio EC50 [1] | EC50 (Plasmodium falciparum [2]) [µM] | Ratio EC50 (Plasmodium falciparum [3]) | EC50 (Plasmodium falciparum [4]) [µM] | Ratio EC50 [5] | Papp at 0.5 h [6] [×10⁻⁶ cm/s] | solubility at 18 h [7] [µM] | pKa [8]
COc1cccc(CNCCCNc2ccnc3cc(Cc4ccc5c(c4)OCO5)ccc23)c1O | 1.14 | 22.7 | 0.008 | 6 | 0.05 | 135.4 | 237 | 32 (≈ 15.1 µg/mL) | 9.47
COc1cccc(Oc2ccc3c(NCCCNCc4cc(F)ccc4OC)ccnc3c2)c1 | 7.1 | 24 | 2.36 | 0.1 | 0.296 | 3 | 317 | 14.5 (≈ 6.69 µg/mL) | 9.28
COc1ccc(Oc2ccc3c(NCCCNCc4ccco4)ccnc3c2)cc1 | 5.3 | 265 | 0.004 | 5.6 | 0.02 | 1479 | 317 | 14.5 (≈ 5.85 µg/mL) | 9.28
CCC(CC)c1ccc2c(NCCCNCc3cccc(OC)c3O)ccnc2c1 | 0.41 | 1.5 | 0.004 | 68.3 | 0.273 | 103.3 | 23 | 4.2 (≈ 1.71 µg/mL) | 9.47
c1ccc(Oc2ccc3c(NCCCNCc4ccco4)ccnc3c2)cc1 | 15.2 | 3 | 0.314 | 19 | 5.97 | 48 | 317 | 14.5 (≈ 5.42 µg/mL) | 9.28
c1ccc(CCc2ccc3c(NCCCNCc4ccco4)ccnc3c2)cc1 | 16 | 5.5 | 0.046 | 63.7 | 2.93 | 347.8 | 23 | 4.2 (≈ 1.62 µg/mL) | 9.47
COc1ccc(F)cc1CNCCCNc1ccnc2cc(C3CCCCC3)ccc12 | 2.29 | 1.4 | 0.09 | 17.7 | 1.6 | 25.4 | 23 | 4.2 (≈ 1.77 µg/mL) | 9.47
COc1ccc(F)cc1CNCCCNc1ccnc2cc(CCC(C)C)ccc12 | 0.89 | 2.5 | 0.116 | 3.1 | 0.36 | 7.7 | 23 | 4.2 (≈ 1.72 µg/mL) | 9.47
CC(C)Cc1ccc2c(NCCCNCc3ccc4c(c3)OCO4)ccnc2c1 | 2.38 | 1.3 | 0.066 | 27.7 | 1.81 | 36.3 | 23 | 4.2 (≈ 1.64 µg/mL) | 9.47
FC(F)(F)c1cccc(Cc2ccc3c(NCCCNCc4ccco4)ccnc3c2)c1 | 3.19 | 4.3 | 0.056 | 13.2 | 0.743 | 56.7 | 23 | 4.2 (≈ 1.85 µg/mL) | 9.47
COc1ccc(F)cc1CNCCCNc1ccnc2cc(Oc3ccc(F)cc3)ccc12 | 6.6 | 49 | 0.297 | 0.5 | 0.135 | 22 | 317 | 14.5 (≈ 6.52 µg/mL) | 9.28
COc1cccc(Oc2ccc3c(NCCCNCc4ccco4)ccnc3c2)c1 | 15.5 | 102 | 0.009 | 17.4 | 0.153 | 1763 | 317 | 14.5 (≈ 5.85 µg/mL) | 9.28
COc1ccccc1Oc1ccc2c(NCCCNCc3ccco3)ccnc2c1 | 6.5 | 75 | 0.001 | 66.9 | 0.087 | 5014 | 317 | 14.5 (≈ 5.85 µg/mL) | 9.28
COc1cccc(CNCCCNc2ccnc3cc(-c4cc(C(F)(F)F)cc(C(F)(F)F)c4)ccc23)c1O | 0.94 | 4.5 | 0.029 | 7.2 | 0.209 | 32.4 | 237 | 32 (≈ 17.6 µg/mL) | 9.47
c1ccc(Cc2ccc3c(NCCCNCc4ccc5c(c4)OCO5)ccnc3c2)cc1 | 6.28 | 5.1 | 0.72 | 1.7 | 1.24 | 8.7 | 23 | 4.2 (≈ 1.79 µg/mL) | 9.47
COc1cccc(CNCCCNc2ccnc3cc(-c4ccc(F)cc4)ccc23)c1O | 6.84 | 8 | 0.009 | 92.8 | 0.854 | 742.9 | 237 | 32 (≈ 13.8 µg/mL) | 9.47
COc1ccc(Oc2ccc3c(NCCCNCc4cccc(OC)c4O)ccnc3c2)cc1 | 5.5 | 15 | 0.004 | 91.5 | 0.375 | 1347 | 317 | 14.5 (≈ 6.66 µg/mL) | 9.28
Fc1ccc(-c2ccc3c(NCCCNCc4ccc5c(c4)OCO5)ccnc3c2)cc1 | 8.77 | 252 | 0.018 | 2 | 0.035 | 495.4 | 237 | 32 (≈ 13.7 µg/mL) | 9.47
COc1cccc(Oc2ccc3c(NCCCNCc4cccc(OC)c4O)ccnc3c2)c1 | 5.3 | 2 | 0.072 | 42 | 3.03 | 74 | 317 | 14.5 (≈ 6.66 µg/mL) | 9.28
c1cc(NCCCNCc2ccc3c(c2)OCO3)c2ccc(Cc3ccc4c(c3)OCO4)cc2n1 | 4.79 | 178.8 | 0.026 | 1 | 0.027 | 185 | 237 | 32 (≈ 15 µg/mL) | 9.47
COc1ccc(F)cc1CNCCCNc1ccnc2cc(CCc3ccccc3)ccc12 | 4.24 | 2 | 0.132 | 16.2 | 2.14 | 32.1 | 23 | 4.2 (≈ 1.86 µg/mL) | 9.47
